Assay results gathered from unrelated publications.
Lines come from different studies, so protocols differ.
SLC22A8: Organic anion transporter 3 (SLC22A8, Homo sapiens, UniProt Q8TCC7)

CCCCNc1cc(C(=O)O)cc(S(N)(=O)=O)c1Oc1ccccc1 — inhibition (SLC22A8; transporter uptake, inhibitor, radiometric; 200 µM, 1 h, oocytes): 97%
CN(C(=O)n1cnc(-c2ccc[n+]([O-])c2)c1)C1CCCCC1 — inhibition (SLC22A8; transporter uptake, inhibitor; HEK293; 3 µg/mL): 10%
CC(=O)O[C@H]1C(=O)[C@@]2(C)[C@H]([C@H](OC(=O)c3ccccc3)[C@]3(O)C[C@H](OC(=O)[C@H](O)[C@@H](NC(=O)c4ccccc4)c4ccccc4)C(C)=C1C3(C)C)[C@]1(OC(C)=O)CO[C@@H]1C[C@@H]2O — IC50 (Bel-7402; cell growth or viability, MTT; 48 h): 28.2 µM
CC(C)n1cc(C#N)c2cc(-n3cc(C(=O)O)cn3)ccc21 — AUC(0-t) (human, plasma; oral, 200 mg, single dose, fed): 43.7 µg·h/mL
CCc1nc2c(C)cc(N3CCN(CC(=O)N4CC(O)C4)CC3)cn2c1N(C)c1nc(-c2ccc(F)cc2)c(C#N)s1 — AUC(0-inf) (human, plasma; oral, 1500 mg, single dose, fed, healthy volunteers): 168 µg·h/mL
COc1ccc([C@@H]2CN(C(=O)[C@@H](O)CO)C[C@@]2(C)[C@@H](C)O)cc1OC1CN(c2ccc(C)cn2)C1 — AUC(0-inf) (human, plasma; oral, 20 mg, single dose, healthy volunteers): 4.09 µg·h/mL
O=C(O)CSc1nnc(Br)n1-c1ccc(C2CC2)c2ccccc12 — inhibition (SLC22A8; transporter uptake, inhibitor, radiometric; 5 µM, 1 h, oocytes): 64%
CON=C(N)c1ccc(-c2ccc(-c3ccc(C(N)=NOC)cc3)o2)cc1 — Km (Cytochrome P450 4F3 (CYP4F3, Homo sapiens, UniProt Q08477); enzyme activity, substrate): 3.2 µM
CC(C)(C)c1ccc(O)c(CN(Cc2cc(C(C)(C)C)ccc2O)C2CCC(NC(N)=O)CC2)c1 (stereo not shown) — tissue/plasma ratio (male C57BL/6 mouse, brain; intraperitoneal, 5 mg/kg, single dose): 0.68
CC(C)(O)c1ccccc1-c1ccc2[nH]c(/C=C/c3ccc(C(F)(F)F)cc3)nc2c1 — AUC(0-t) (male human, plasma; oral, 5 mg, single dose, fasted, healthy volunteers): 0.971 µg·h/mL
